Measurements as given in publication PMC3055939 (Chemical biology & drug design, 2011).

What was measured:
[1] = cited from earlier work
purified PSMA (GCP2) = purified PSMA (GCP2) (Homo sapiens, UniProt Q04609); test: IC50 determinations for PSMA inhibition; assay type: biochemical
Outline: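 Purified PSMA (working stock 50 μg/mL) was diluted in 50 mM Tris, pH 7.4, 1% Triton X-100 to give 15–20% substrate conversion without inhibitor. […] Reactions were quenched with 2% TFA in methanol, buffered with K2HPO4, and centrifuged. Product was quantified by HPLC, and IC50 was calculated.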

Sequence of purified PSMA (GCP2) (Q04609 whole entry): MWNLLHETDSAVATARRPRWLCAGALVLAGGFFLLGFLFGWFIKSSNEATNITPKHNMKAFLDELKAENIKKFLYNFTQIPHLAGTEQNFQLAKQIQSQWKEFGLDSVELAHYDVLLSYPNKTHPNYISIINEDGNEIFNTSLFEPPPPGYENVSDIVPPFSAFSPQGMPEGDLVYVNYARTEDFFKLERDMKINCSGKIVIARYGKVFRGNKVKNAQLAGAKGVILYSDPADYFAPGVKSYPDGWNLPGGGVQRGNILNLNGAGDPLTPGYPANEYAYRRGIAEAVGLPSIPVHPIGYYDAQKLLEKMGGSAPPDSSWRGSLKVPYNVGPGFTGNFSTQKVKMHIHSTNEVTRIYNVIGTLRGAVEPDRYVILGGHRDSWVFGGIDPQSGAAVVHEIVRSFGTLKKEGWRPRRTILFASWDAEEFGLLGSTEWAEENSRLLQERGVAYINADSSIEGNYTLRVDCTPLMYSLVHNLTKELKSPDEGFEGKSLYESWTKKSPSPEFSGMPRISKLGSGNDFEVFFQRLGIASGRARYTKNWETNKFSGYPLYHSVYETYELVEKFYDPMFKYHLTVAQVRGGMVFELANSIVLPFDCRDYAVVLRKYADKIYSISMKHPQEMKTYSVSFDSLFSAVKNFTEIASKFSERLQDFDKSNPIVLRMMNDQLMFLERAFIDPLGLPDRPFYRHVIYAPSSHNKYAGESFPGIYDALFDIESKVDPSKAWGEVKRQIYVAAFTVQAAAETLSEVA

IC50 (purified PSMA (GCP2)) [µM] | SMILES | oral bioavailability [1]
 | O=C(O)CCC(CP(=O)(O)O)C(=O)O (centres unmarked) [2-PMPA] | poor oral bioavailability
> 100 | C=CS(=O)(=O)NC(CCC(=O)O)C(=O)O (centres unmarked) [2e, 2-Ethenesulfonylamino-pentanedioic acid] | 
